ChEMBL document CHEMBL3877264, “Quinolidene-rhodanine conjugates: Facile synthesis and biological evaluation” (Eur J Med Chem, 2017)
In brackets after ≈: the same amount, converted by molar mass.

What was measured:
[1] = Cytotoxicity against […]-differentiated human THP1 cells measured after 48 hrs by MTT assay; type: toxicity, cell-based, THP-1
How it was run: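 MTT assay with 48 h compound exposure. THP-1 macrophages made by 24 h PMA treatment. Each concentration tested in triplicate in one experiment. % cytotoxicity = (control−test)/(control−blank)×100, with control = cells + DMSO and blank = medium without cells. IC50 from % survival versus concentration plots.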

[2] = tested on: Mycobacterium tuberculosis; assay: Growth inhibition of Mycobacterium bovis BCG ATCC 35743 at active stage at 50 ug/ml measured after 8 days by nitrate reductase dye based two fold dilution method relative to control; type: functional; conditions: BCG str. ATCC 35743, 192 h, read-out: GI
[3] = Cytotoxicity against human A549 cells measured after 48 hrs by MTT assay; type: toxicity, cell-based
[4] = tested on: Mycobacterium tuberculosis; assay: Growth inhibition of Mycobacterium tuberculosis H37Ra ATCC 25177 at dormant stage at 3.13 ug/ml measured after 12 days by XTT dye based two fold dilution method relative to control; type: functional; conditions: H37Ra ATCC 25177, 288 h, read-out: GI
How it was run: (§1)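 MTB H37Ra was grown in Dubos medium, then exposed in Mycobacterium pheli minimal medium (pH 6.6) to compounds dissolved in DMSO. The assay ended on day 8 (active) or day 12 (dormant). Viable cells were measured by XTT reduction menadione assay at 470 nm, blank-corrected, relative to vehicle control. Triplicates were expressed as mean ± SD. MIC came from dose-response curves.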

[5] = Cytotoxicity against human HeLa cells measured after 48 hrs by MTT assay; type: toxicity, cell-based
[6] = tested on: Mycobacterium tuberculosis; assay: Growth inhibition of Mycobacterium bovis BCG ATCC 35743 at active stage at 25 ug/ml measured after 8 days by nitrate reductase dye based two fold dilution method relative to control; type: functional; conditions: BCG str. ATCC 35743, 192 h, read-out: GI
How it was run: (§2)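 M. bovis BCG was grown in Dubos medium and assayed in Mycobacterium pheli minimal medium (pH 6.6), with compounds from DMSO stocks. Incubation lasted 8 days for active and 12 days for dormant cultures. Viability was read by nitrate reductase at 540 nm against cell-free blanks, with vehicle set as 100% growth. Primary screen was at 30, 10 and 3 µg/ml, in triplicate, mean ± SD. MIC was taken from dose-response curves.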

[7] = Cytotoxicity against human A549 cells assessed as growth inhibition at 100 ug/ml measured after 48 hrs by MTT assay relative to control; type: toxicity, cell-based; conditions: read-out: GI
Staphylococcus aureus [8] = assay: Growth inhibition of Staphylococcus aureus NCIM 2010 at 3 ug/ml measured after 12 hrs relative to control; type: functional; conditions: NCIM 2010, 12 h, read-out: GI
How it was run: (§3)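 Bacteria grown in LB at 37 °C and 180 rpm to OD 1. Compounds added to wells, then 0.1% inoculum of 1 OD culture (620 nm). Growth read as OD at 620 nm after 8 h for gram-negative and after 12 h for gram-positive strains.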

[9] = Cytotoxicity against human PANC1 cells assessed as growth inhibition at 100 ug/ml measured after 48 hrs by MTT assay relative to control; type: toxicity, cell-based, PANC-1; conditions: read-out: GI
Bacillus subtilis = assay: Growth inhibition of Bacillus subtilis NCIM 2079 at 10 ug/ml measured after 12 hrs relative to control; type: functional; conditions: NCIM 2079, 12 h, read-out: GI; how it was run: as §3
[10] = tested on: Mycobacterium tuberculosis; assay: Growth inhibition of Mycobacterium bovis BCG ATCC 35743 at dormant stage at 3 ug/ml measured after 12 days by nitrate reductase dye based two fold dilution method relative to control; type: functional; conditions: BCG str. ATCC 35743, 288 h, read-out: GI; how it was run: as §2
[11] = tested on: Mycobacterium tuberculosis; assay: Growth inhibition of Mycobacterium tuberculosis H37Ra ATCC 25177 at active stage at 1.56 ug/ml measured after 8 days by XTT dye based two fold dilution method relative to control; type: functional; conditions: H37Ra ATCC 25177, 192 h, read-out: GI; how it was run: as §1
Escherichia coli [12] = assay: Antibacterial activity against Escherichia coli NCIM 2688 measured after 8 hrs; type: functional; conditions: NCIM 2688, 8 h; how it was run: as §3
[13] = Antifungal activity against Fusarium oxysporum NCIM 1332 by standard agar method; type: functional
How it was run: (§4)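 MICs determined by standard agar method; DMSO as solvent control.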

Escherichia coli [14] = assay: Growth inhibition of Escherichia coli NCIM 2688 at 30 ug/ml measured after 8 hrs relative to control; type: functional; conditions: NCIM 2688, 8 h, read-out: GI; how it was run: as §3
[15] = tested on: Mycobacterium tuberculosis; assay: Growth inhibition of Mycobacterium bovis BCG ATCC 35743 at active stage at 3.13 ug/ml measured after 8 days by nitrate reductase dye based two fold dilution method relative to control; type: functional; conditions: BCG str. ATCC 35743, 192 h, read-out: GI; how it was run: as §2
Staphylococcus aureus [16] = assay: Growth inhibition of Staphylococcus aureus NCIM 2010 at 30 ug/ml measured after 12 hrs relative to control; type: functional; conditions: NCIM 2010, 12 h, read-out: GI; how it was run: as §3
[17] = Selectivity index, ratio of GI50 for HUVEC to MIC for Mycobacterium bovis BCG ATCC 35743 at dormant stage; conditions: pooled result: one value given for 6 cell lines, strains, targets or settings
How it was run: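 SI is the cell-line GI50 divided by the dormant-stage mycobacterial MIC. […] THP-1 macrophages were PMA-differentiated for 24 h.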

[18] = tested on: Mycobacterium tuberculosis; assay: Growth inhibition of Mycobacterium tuberculosis H37Ra ATCC 25177 at dormant stage at 25 ug/ml measured after 12 days by XTT dye based two fold dilution method relative to control; type: functional; conditions: H37Ra ATCC 25177, 288 h, read-out: GI; how it was run: as §1
[19] = tested on: Mycobacterium tuberculosis; assay: Growth inhibition of Mycobacterium bovis BCG ATCC 35743 at active stage at 6.25 ug/ml measured after 8 days by nitrate reductase dye based two fold dilution method relative to control; type: functional; conditions: BCG str. ATCC 35743, 192 h, read-out: GI; how it was run: as §2
[20] = tested on: Mycobacterium tuberculosis; assay: Growth inhibition of Mycobacterium tuberculosis H37Ra ATCC 25177 at dormant stage at 100 ug/ml measured after 12 days by XTT dye based two fold dilution method relative to control; type: functional; conditions: H37Ra ATCC 25177, 288 h, read-out: GI; how it was run: as §1
[21] = tested on: Mycobacterium tuberculosis; assay: Growth inhibition of Mycobacterium tuberculosis H37Ra ATCC 25177 at dormant stage at 6.25 ug/ml measured after 12 days by XTT dye based two fold dilution method relative to control; type: functional; conditions: H37Ra ATCC 25177, 288 h, read-out: GI; how it was run: as §1
[22] = tested on: Mycobacterium tuberculosis; assay: Growth inhibition of Mycobacterium tuberculosis H37Ra ATCC 25177 at active stage at 0.78 ug/ml measured after 8 days by XTT dye based two fold dilution method relative to control; type: functional; conditions: H37Ra ATCC 25177, 192 h, read-out: GI; how it was run: as §1
[23] = tested on: Mycobacterium tuberculosis; assay: Growth inhibition of Mycobacterium bovis BCG ATCC 35743 at dormant stage at 1.56 ug/ml measured after 12 days by nitrate reductase dye based two fold dilution method relative to control; type: functional; conditions: BCG str. ATCC 35743, 288 h, read-out: GI; how it was run: as §2
Staphylococcus aureus [24] = assay: Antibacterial activity against of Staphylococcus aureus NCIM 2010 measured after 12 hrs; type: functional; conditions: NCIM 2010, 12 h; how it was run: as §3
[25] = Cytotoxicity against human PANC1 cells measured after 48 hrs by MTT assay; type: toxicity, cell-based, PANC-1
[26] = tested on: Mycobacterium tuberculosis; assay: Growth inhibition of Mycobacterium bovis BCG ATCC 35743 at active stage at 1.56 ug/ml measured after 8 days by nitrate reductase dye based two fold dilution method relative to control; type: functional; conditions: BCG str. ATCC 35743, 192 h, read-out: GI; how it was run: as §2
Candida albicans = assay: Antifungal activity against Candida albicans NCIM 3471 by standard agar method; type: functional; how it was run: as §4
[27] = tested on: Mycobacterium tuberculosis; assay: Growth inhibition of Mycobacterium tuberculosis H37Ra ATCC 25177 at dormant stage at 12.5 ug/ml measured after 12 days by XTT dye based two fold dilution method relative to control; type: functional; conditions: H37Ra ATCC 25177, 288 h, read-out: GI
[28] = tested on: Mycobacterium tuberculosis; assay: Growth inhibition of Mycobacterium tuberculosis H37Ra ATCC 25177 at active stage measured after 8 days by XTT dye based two fold dilution method; type: functional; conditions: H37Ra ATCC 25177, 192 h; how it was run: as §1

| Compound | GI50 at 48 h [1] | GI50 at 48 h [3] | inhibition of growth at 3.13 µg/mL [4] | GI50 at 48 h [5] | inhibition at 48 h, 100 ug/ml [7] | inhibition of growth at 3 µg/mL (Staphylococcus aureus [8]) | inhibition at 48 h, 100 ug/ml [9] | inhibition of growth at 10 µg/mL (Bacillus subtilis) | inhibition of growth at 3 µg/mL [10] | inhibition of growth at 1.56 µg/mL [11] | MIC (Escherichia coli [12]) | MIC [13] | inhibition of growth at 30 µg/mL (Escherichia coli [14]) | inhibition of growth at 30 µg/mL (Staphylococcus aureus [16]) | inhibition of growth at 25 µg/mL [18] | inhibition of growth at 100 µg/mL [20] | inhibition of growth at 6.25 µg/mL [21] | inhibition of growth at 0.78 µg/mL [22] | MIC (Staphylococcus aureus [24]) | GI50 at 48 h [25] | also measured |
| --- | --- | --- | --- | --- | --- | --- | --- | --- | --- | --- | --- | --- | --- | --- | --- | --- | --- | --- | --- | --- | --- |
| O=C1NC(=S)S/C1=C\c1cc2cc(F)ccc2nc1Cl | > 100 µg/mL | > 100 µg/mL | 28.4% | > 100 µg/mL | 40% | 45.3% | 37.5% | 2.58% | 0.38% | 31.9% | > 30 µg/mL | 25 µg/mL (≈ 77 µM) | 46.4% | 101% | 95.7% | 97.3% | 73.1% | 9.07% | 22.6 µg/mL (≈ 69.7 µM) | > 100 µg/mL | inhibition of growth at 50 µg/mL [2]: 99%; inhibition of growth at 25 µg/mL [6]: 99%; inhibition of growth at 3.13 µg/mL [15]: 71.3%; Selectivity Index [17]: 18.9; inhibition of growth at 6.25 µg/mL [19]: 99.5%; inhibition of growth at 1.56 µg/mL [23]: -2.98%; inhibition of growth at 1.56 µg/mL [26]: -13.2%; MIC (Candida albicans): 50 µg/mL (≈ 154 µM); inhibition of growth at 12.5 µg/mL [27]: 87.3% |
| COc1ccc2cc(/C=C3\SC(=S)NC3=O)c(Cl)nc2c1 | > 100 µg/mL | > 100 µg/mL | 36.4% | > 100 µg/mL | 27.6% | 9.19% | 29.8% | -8.32% | -7.94% | -6.28% | > 30 µg/mL | 50 µg/mL (≈ 148 µM) | 35.5% | -23.5% | 103% | 85.2% | 23.2% | 16.8% | > 30 µg/mL | > 100 µg/mL | IC50 [28]: 5.7 µg/mL (≈ 16.9 µM); IC90 [28]: 21.1 µg/mL (≈ 62.6 µM); inhibition of growth at 50 µg/mL [2]: 99.9%; inhibition of growth at 25 µg/mL [6]: 98.4%; inhibition of growth at 3.13 µg/mL [15]: 91.5%; Selectivity Index [17]: 60.2; inhibition of growth at 6.25 µg/mL [19]: 96.6%; inhibition of growth at 1.56 µg/mL [23]: -29.2%; inhibition of growth at 1.56 µg/mL [26]: -36.6%; MIC (Candida albicans): 50 µg/mL (≈ 148 µM); inhibition of growth at 12.5 µg/mL [27]: 69.5% |
| Cc1cccc2cc(/C=C3\SC(=S)N(CC(=O)O)C3=O)c(Cl)nc12 | > 100 µg/mL | > 100 µg/mL | 11.5% | > 100 µg/mL | 15.6% | -24.6% | 5.9% | -19.6% | 22.7% | -2.86% | > 30 µg/mL | 175 µg/mL (≈ 462 µM) | -0.186% | 15.5% | 96.8% | 100% | -2.45% | -16% | > 30 µg/mL | > 100 µg/mL | IC50 [28]: 21.2 µg/mL (≈ 56 µM); IC90 [28]: 27.3 µg/mL (≈ 72.1 µM); inhibition of growth at 12.5 µg/mL [27]: 51% |
